According to ChEMBL document CHEMBL5257020, “Discovery of a 9-mer Cationic Peptide (LTX-315) as a Potential First in Class Oncolytic Peptide” (J Med Chem, 2016):
Where a SMILES comes first, the peptide text is derived from it. [ ]: non-standard residue; d: D form. ξ: configuration not given here. ξBip = NC(Cc1ccc(-c2ccccc2)cc1)C(=O)O; ξDip = NC(C(=O)O)C(c1ccccc1)c1ccccc1

Experiments:
A498 = experiment: Cytotoxicity against human A498 cells assessed as inhibition of cell proliferation incubated for 4 hrs by MTS assay; format: functional, cell-based; conditions: A498, 4 h
How it was run: (§1)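 Cells grown in RPMI-1640 with 2 mM L-glutamine and 10% FBS, plated, then held 24 h at 37 °C. Adherent lines washed once in FBS-free medium. Cells exposed 4 h at 37 °C, 5% CO2 in FBS-free medium to 10 concentrations (1/4 steps, 400 μM top). 1% Triton X-100 served as positive control. MTS/PMS added for 2 h, then OD 490 nm read. IC50 from semilog curves; three independent experiments, quadruplicate wells.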

NAMALVA = experiment: Cytotoxicity against human NAMALVA cells assessed as inhibition of cell proliferation incubated for 4 hrs by MTS assay; format: functional, cell-based; how it was run: as §1
K562 [1] = experiment: Cytotoxicity in imatinib resistant human K562 cells assessed as inhibition of cell proliferation incubated for 4 hrs by MTS assay; format: functional, cell-based; conditions: K562, 4 h
How it was run: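 Oncodesign panel MTS/PMS assay. Cells in RPMI-1640 + 10% FBS. After 24 h pre-plating, adherent lines washed in FBS-free medium. Cells exposed 4 h at 37 °C in FBS-free medium to 10 concentrations, 1/4 dilutions from 400 μM top. Triton X-100 (1% final) positive control. MTS/PMS added, 2 h, OD 490 nm. IC50 from semilog curves. Three independent experiments, quadruplicate wells.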

IGROV-1 = experiment: Cytotoxicity against human IGROV-1 cells assessed as inhibition of cell proliferation incubated for 4 hrs by MTS assay; format: functional, cell-based; conditions: IGROV-1, 4 h; how it was run: as §1
SK-MEL-2 = experiment: Cytotoxicity against human SK-MEL-2 cells assessed as inhibition of cell proliferation incubated for 4 hrs by MTS assay; format: functional, cell-based; conditions: SK-MEL-2, 4 h; how it was run: as §1
[2] = Cytotoxicity against human Hs 445 cells assessed as inhibition of cell proliferation incubated for 4 hrs by MTS assay; format: functional, cell-based; conditions: Hs 445, 4 h; how it was run: as §1
SH-SY5Y = experiment: Cytotoxicity against human SH-SY5Y cells assessed as inhibition of cell proliferation incubated for 4 hrs by MTS assay; format: functional, cell-based; how it was run: as §1
CCRF-CEM = experiment: Cytotoxicity against human CCRF-CEM cells assessed as inhibition of cell proliferation incubated for 4 hrs by MTS assay; format: functional, cell-based; how it was run: as §1
[3] = Cytotoxicity against human MINO cells assessed as inhibition of cell proliferation incubated for 4 hrs by MTS assay; format: functional, cell-based; how it was run: as §1
MCF7 = experiment: Cytotoxicity against human MCF7 cells assessed as inhibition of cell proliferation incubated for 4 hrs by MTS assay; format: functional, cell-based; conditions: MCF7, 4 h; how it was run: as §1
HL60/ADR = experiment: Cytotoxicity against human HL60/ADR cells assessed as inhibition of cell proliferation incubated for 4 hrs by MTS assay; format: functional, cell-based; how it was run: as §1
HCT-116 = experiment: Cytotoxicity against human HCT-116 cells assessed as inhibition of cell proliferation incubated for 4 hrs by MTS assay; format: functional, cell-based; conditions: HCT-116, 4 h; how it was run: as §1
U-937 = experiment: Cytotoxicity against human U-937 cells assessed as inhibition of cell proliferation incubated for 4 hrs by MTS assay; format: functional, cell-based; conditions: U-937, 4 h; how it was run: as §1
MDA-MB-435S = experiment: Cytotoxicity against human MDA-MB-435S cells assessed as inhibition of cell proliferation incubated for 4 hrs by MTS assay; format: functional, cell-based; how it was run: as §1
A20 = experiment: Cytotoxicity against mouse A20 lymphoma cells assessed as inhibition of cell proliferation incubated for 4 hrs by MTT assay; format: functional, cell-based; conditions: A20, 4 h
How it was run: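 Murine A20 cells cultured in RPMI-1640 with 2 mM L-glutamine, 1.5 g/L sodium bicarbonate, 4.5 g/L glucose, 10 mM HEPES, 1.0 mM sodium pyruvate, 0.05 mM 2-mercaptoethanol and 10% FBS, without antibiotics, at 37 °C, 5% CO2. IC50 from three or more independent measurements, given as mean ± SD.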

Daudi = experiment: Cytotoxicity against human Daudi cells assessed as inhibition of cell proliferation incubated for 4 hrs by MTS assay; format: functional, cell-based; how it was run: as §1
K562 [4] = experiment: Cytotoxicity against human K562 cells assessed as inhibition of cell proliferation incubated for 4 hrs by MTS assay; format: functional, cell-based; conditions: K562, 4 h; how it was run: as §1
NCI-H460 = experiment: Cytotoxicity against human NCI-H460 cells assessed as inhibition of cell proliferation incubated for 4 hrs by MTS assay; format: functional, cell-based; conditions: NCI-H460, 4 h; how it was run: as §1
Malme-3M = experiment: Cytotoxicity against human Malme-3M cells assessed as inhibition of cell proliferation incubated for 4 hrs by MTS assay; format: functional, cell-based; how it was run: as §1
[5] = Cytotoxicity against human IGROV(CDDP) cells assessed as inhibition of cell proliferation incubated for 4 hrs by MTS assay; format: functional, cell-based; how it was run: as §1
[6] = Cytotoxicity against mouse AT84 cells assessed as inhibition of cell proliferation incubated for 4 hrs by MTT assay; format: functional, cell-based; conditions: AT84, 4 h
SU-DHL-1 = experiment: Cytotoxicity against human SU-DHL-1 cells assessed as inhibition of cell proliferation incubated for 4 hrs by MTS assay; format: functional, cell-based; conditions: SU-DHL-1, 4 h; how it was run: as §1
A549 = experiment: Cytotoxicity against human A549 cells assessed as inhibition of cell proliferation incubated for 4 hrs by MTS assay; format: functional, cell-based; conditions: A549, 4 h; how it was run: as §1
HCT-15 = experiment: Cytotoxicity against human HCT-15 cells assessed as inhibition of cell proliferation incubated for 4 hrs by MTS assay; format: functional, cell-based; conditions: HCT-15, 4 h; how it was run: as §1
[7] = Cytotoxicity against human HUVEC-C cells assessed as inhibition of cell proliferation incubated for 4 hrs by MTS assay; format: toxicity, cell-based; how it was run: as §1
A-431 = experiment: Cytotoxicity against human A-431 cells assessed as inhibition of cell proliferation incubated for 4 hrs by MTS assay; format: functional, cell-based; conditions: A-431, 4 h; how it was run: as §1
SK-N-AS = experiment: Cytotoxicity against human SK-N-AS cells assessed as inhibition of cell proliferation incubated for 4 hrs by MTS assay; format: functional, cell-based; how it was run: as §1
[8] = Cytotoxicity against human MRC5 cells assessed as inhibition of cell proliferation incubated for 4 hrs by MTS assay; format: toxicity, cell-based; how it was run: as §1
HepG2 = experiment: Cytotoxicity against human HepG2 cells assessed as inhibition of cell proliferation incubated for 4 hrs by MTS assay; format: functional, cell-based; conditions: HepG2, 4 h; how it was run: as §1
Raji = experiment: Cytotoxicity against human Raji cells assessed as inhibition of cell proliferation incubated for 4 hrs by MTS assay; format: functional, cell-based; how it was run: as §1
PC-3 = experiment: Cytotoxicity against human PC-3 cells assessed as inhibition of cell proliferation incubated for 4 hrs by MTS assay; format: functional, cell-based; conditions: PC-3, 4 h; how it was run: as §1
[9] = Cytotoxicity against human U-87 MG cells assessed as inhibition of cell proliferation incubated for 4 hrs by MTS assay; format: functional, cell-based, U-87MG ATCC; how it was run: as §1
Calu-6 = experiment: Cytotoxicity against human Calu-6 cells assessed as inhibition of cell proliferation incubated for 4 hrs by MTS assay; format: functional, cell-based; conditions: Calu-6, 4 h; how it was run: as §1
Toledo = experiment: Cytotoxicity against human Toledo cells assessed as inhibition of cell proliferation incubated for 4 hrs by MTS assay; format: functional, cell-based; how it was run: as §1
KARPAS-299 = experiment: Cytotoxicity against human KARPAS-299 cells assessed as inhibition of cell proliferation incubated for 4 hrs by MTS assay; format: functional, cell-based; conditions: KARPAS-299, 4 h; how it was run: as §1
SK-OV-3 = experiment: Cytotoxicity against human SK-OV-3 cells assessed as inhibition of cell proliferation incubated for 4 hrs by MTS assay; format: functional, cell-based; conditions: SK-OV-3, 4 h; how it was run: as §1
BXPC-3 = experiment: Cytotoxicity against human BXPC-3 cells assessed as inhibition of cell proliferation incubated for 4 hrs by MTS assay; format: functional, cell-based; conditions: BXPC-3, 4 h; how it was run: as §1

Row | SMILES | IC50 (A498) [µM] | IC50 (NAMALVA) [µM] | IC50 (K562 [1]) [µM] | IC50 (IGROV-1) [µM] | IC50 (SK-MEL-2) [µM] | IC50 [2] [µM] | IC50 (SH-SY5Y) [µM] | IC50 (CCRF-CEM) [µM] | IC50 [3] [µM] | IC50 (MCF7) [µM] | IC50 (HL60/ADR) [µM] | IC50 (HCT-116) [µM] | IC50 (U-937) [µM] | IC50 (MDA-MB-435S) [µM] | IC50 (A20) [µM] | IC50 (Daudi) [µM] | IC50 (K562 [4]) [µM] | IC50 (NCI-H460) [µM] | IC50 (Malme-3M) [µM] | IC50 [5] [µM] | also measured
1 | NCCCC[C@H](NC(=O)[C@H](Cc1c[nH]c2ccccc12)NC(=O)[C@H](CCCCN)NC(=O)[C@H](CCCCN)NC(=O)C(NC(=O)[C@H](Cc1c[nH]c2ccccc12)NC(=O)[C@H](CCCCN)NC(=O)[C@H](CCCCN)NC(=O)[C@@H](N)Cc1c[nH]c2ccccc12)C(c1ccccc1)c1ccccc1)C(N)=O (some centres undefined) (H-WKKW[ξDip]KKWK-NH2) | 13.9 | 7.1 | 9 | 19.6 | 18.4 | 6.5 | 12.7 | 7.8 | 9.5 | 8.9 | 10.5 | 10.3 | 5.3 | 14.1 | 16 | 8.1 | 8.2 | 9 | 12.4 | 6.4 | IC50 [6]: 21 µM; IC50 (SU-DHL-1): 7.3 µM; IC50 (A549): 10.4 µM; IC50 (HCT-15): 12 µM; IC50 at 4 h [7]: 55.5 µM; IC50 (A-431): 11.7 µM; IC50 (SK-N-AS): 10.4 µM; IC50 at 4 h [8]: 28 µM; IC50 (HepG2): 20.1 µM; IC50 (Raji): 12.5 µM; IC50 (PC-3): 14.1 µM; IC50 [9]: 17.3 µM; IC50 (Calu-6): 6.9 µM; IC50 (Toledo): 7.7 µM; IC50 (KARPAS-299): 11.6 µM; IC50 (SK-OV-3): 18.1 µM; IC50 (BXPC-3): 17.9 µM
2 | NCCCC[C@H](NC(=O)[C@H](Cc1c[nH]c2ccccc12)NC(=O)[C@H](Cc1c[nH]c2ccccc12)NC(=O)[C@H](CCCCN)NC(=O)[C@H](CCCCN)NC(=O)[C@H](Cc1c[nH]c2ccccc12)NC(=O)C(Cc1ccc(-c2ccccc2)cc1)NC(=O)[C@H](CCCCN)NC(=O)[C@@H](N)CCCCN)C(N)=O (some centres undefined) (H-KK[ξBip]WKKWWK-NH2) | 7.9 | 8.5 | 7.9 | 13.4 | 13.4 | 4.2 | 7.8 | 7.6 | 8.4 | 6.8 | 7 | 7.6 | 3.8 | 11.4 | 13 | 6.6 | 7.2 | 11.2 | 8.9 | 6.6 | IC50 [6]: 17.7 µM; IC50 (SU-DHL-1): 4.6 µM; IC50 (A549): 10.3 µM; IC50 (HCT-15): 13.9 µM; IC50 at 4 h [7]: 37.9 µM; IC50 (A-431): 7.2 µM; IC50 (SK-N-AS): 6.1 µM; IC50 at 4 h [8]: 30.9 µM; IC50 (HepG2): 14.8 µM; IC50 (Raji): 16.1 µM; IC50 (PC-3): 9.3 µM; IC50 [9]: 18.5 µM; IC50 (Calu-6): 6.1 µM; IC50 (Toledo): 5.2 µM; IC50 (KARPAS-299): 10 µM; IC50 (SK-OV-3): 17.7 µM; IC50 (BXPC-3): 8.9 µM
